Assay outcomes from PubChem.
MrgX1 PAM: human MrgX1 positive allosteric modulation, primary screen. Q96LB2. MrgX1-HEK293, Fluo-4 calcium flux, FDSS; hits give high values. B-score at 10 µM. 310,000 tested, 0.63% active. AID 588675;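 active = plate-corrected calcium response at least 3 library SD above typical, normal starting fluorescence, not activating the receptor alone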;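 also: compound read alongside a low EC10 to EC30 dose of BAM8-22 agonist; peak minus trough fluorescence over baseline measured at the second addition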
Target sequence (Q96LB2 whole entry, looked up): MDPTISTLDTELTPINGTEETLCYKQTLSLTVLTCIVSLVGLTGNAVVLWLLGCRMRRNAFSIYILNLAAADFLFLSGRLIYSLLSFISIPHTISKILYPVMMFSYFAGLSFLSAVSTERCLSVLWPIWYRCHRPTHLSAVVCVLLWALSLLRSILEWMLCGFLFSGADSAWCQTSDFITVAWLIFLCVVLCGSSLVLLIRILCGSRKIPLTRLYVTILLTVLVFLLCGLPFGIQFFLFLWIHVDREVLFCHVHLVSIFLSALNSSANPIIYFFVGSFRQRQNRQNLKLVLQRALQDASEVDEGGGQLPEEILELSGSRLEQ
RGS4 act: potentiators or activators of RGS4 | HEK293 M3R/inducible RGS4, carbachol calcium flux Fluo4; hits give low values | B-score at 10 µM | AID 463111 | 310,000 tested, 0.92% active;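 active = B-score of the integrated calcium signal more than 4 SD below the library mean, with starting fluorescence not abnormally high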;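 also: negative B-score means reduced calcium response which marks RGS4 activation or potentiation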
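test system = HEK293 cells with stable M3R and inducible RGS4 | schedule = recording 10 s baseline at 1 Hz, 100 s post-agonist | technique = Fluo4-AM (2 µM) calcium-flux fluorescence, kinetic read | measure = Agonist-evoked peak-minus-minimum fluorescence over baseline, integrated ratio, B score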
MrgX1 agonist: agonists of human MrgX1 receptor | Q96LB2 | MrgX1-HEK293 cells, Fluo-4 calcium fluorescence, agonist mode; hits give high values | 310,000 tested, 0.44% active | B-score at 10 µM;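 active = calcium response B-score plate-corrected fluorescence ratio at least 3 library SD, with starting fluorescence B-score inside 5 SD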
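Test system: Stable human MrgX1 HEK293 cell line | Schedule: Overnight plating before 1 h dye loading | Read-out basis: Baseline-normalised fluorescence change ratio, B-scored | Detection: Kinetic calcium dye fluorescence, Fluo-4 NW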
RGS4 inh: human RGS4 inhibition. 310,000 tested, 0.45% active. AID 463165. P49798. B-score at 10 µM. HEK293 M3R/RGS4 inducible, Fluo-4 calcium flux; hits give high values; triggered by carbachol at its EC20;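 active = B-score, a plate-corrected calcium signal, over three deviations above library mean, with baseline fluorescence within five deviations of library mean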;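 also: RGS4 expression induced by doxycycline in cells with stable M3 receptor; B-score is computed from the integrated fluorescence ratio over baseline after carbachol; higher B-score means a larger calcium signal and so more RGS4 inhibition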
Target sequence (P49798 whole entry, looked up): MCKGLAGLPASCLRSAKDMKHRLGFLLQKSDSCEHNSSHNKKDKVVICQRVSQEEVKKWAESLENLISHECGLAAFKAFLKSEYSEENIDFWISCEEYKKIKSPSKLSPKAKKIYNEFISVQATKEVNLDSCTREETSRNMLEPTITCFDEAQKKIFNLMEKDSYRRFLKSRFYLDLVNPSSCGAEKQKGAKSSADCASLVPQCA
MrgX1 antagonist: human MrgX1 receptor antagonism, primary screen; 310,000 tested, 1.3% active; Q96LB2; MRGX1-HEK293 calcium flux, Fluo-4, BAM8-22 antagonism; hits give low values; B-score at 10 µM;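 active = calcium-response B-score plate-corrected more than 3 library SD below zero, starting fluorescence within 5 deviations, no agonist response on first addition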;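 also: peak minus trough fluorescence over baseline after final BAM8-22 challenge near maximal dose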
RGS4 inh valid: RGS4 inhibitor validation; shares compounds with RGS4 inh; HEK293 M3R/RGS4, carbachol calcium Fluo-4 fluorescence; carbachol added at its EC20; 0 = buffer wells, 100 = carbachol control; calcium response, % at 10 µM; 1,700 tested, 65% active; AID 492999;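 active = duplicate-averaged calcium response above the buffer-only control mean plus 5 SD of those controls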;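 also: integrated fluorescence ratio F max minus min over baseline F0; higher response in RGS4-induced cells means RGS4 inhibition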
M3R Ca ctr: counter-screen for RGS4 inhibitors: effect in non-induced cells. shares compounds with RGS4 inh. HEK293 M3R non-induced, carbachol calcium Fluo-4; submaximal (EC20) carbachol stimulus; buffer wells 0%, carbachol control wells 100%. activity (percent), % at 10 µM. 1,900 tested, 20% active. AID 493000; call rule not given here;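 also: RGS4 induction absent so cells express M3R without RGS4; higher means more calcium signal and flags a non-specific hit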
RGS4 inh ctr2: second RGS4 inhibitor counter-screen in uninduced cells lacking carbachol; shares compounds with RGS4 inh; HEK293 M3R/RGS4 non-induced, Fluo-4 calcium, no carbachol; normalised: buffer wells 0%, carbachol wells 100%; calcium response (agonist-mode artifact), % at 10 µM; 1,900 tested, 22% active; AID 493001;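 active = duplicate-averaged calcium rise in uninduced cells above buffer wells' mean plus 5 SD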
An asterisk follows results filed as active; i = inactive; x = no result given. A selection: hits, their analogues and other compounds. The true share with any hit is near 3.5%.

SMILES	MrgX1 PAM	RGS4 act	MrgX1 agonist	RGS4 inh	MrgX1 antagonist	RGS4 inh valid	M3R Ca ctr	RGS4 inh ctr2
CC1=C(C(=O)OC(C)C)C(c2ccc(Cl)cc2)n2c(s/c(=C\c3ccc(OCC(=O)O)cc3)c2=O)=N1 (stereo not drawn)	i	i	i	i	i	x	x	x
Clc1ccc2[nH]c3c(c2c1)CCc1cn[nH]c1-3	i	i	i	11*	i	75%*	40%*	27%*
O=C(O)c1cccc(CN2C(=O)S/C(=C/c3cccc([N+](=O)[O-])c3)C2=O)c1	i	i	i	26*	i	62%*	73%*	i
CCC(C(=O)N1CCOCC1)n1nc(C)c2c(C)n(-c3ccccc3)nc2c1=O (stereo not drawn)	i	i	i	9*	i	5.0%*	i	i
CCc1nnc(NC(=O)c2cc(-c3cccnc3)nc3ccccc23)s1	i	i	i	i	i	x	i	i
CCCCC1=CC2=C(c3ccco3)C(=O)C(C)(OC(=O)c3ccc(OC)cc3)C(=O)C2=CN1CC(C)C (stereo not drawn)	i	i	i	6.8*	i	5.0%*	i	i
CCc1ccc(NC(=O)CSc2nccn(-c3ccc4c(c3)OCCO4)c2=O)cc1	x	i	x	i	x	x	x	x
COc1ccc(C)cc1S(=O)(=O)Nc1ccc(-n2c(C)nc3ccccc3c2=O)cc1	i	i	i	i	i	x	x	x
O=C(C1=C(O)C(=O)N(Cc2ccco2)C1c1cccc([N+](=O)[O-])c1)c1ccco1 (stereo not drawn)	i	i	i	i	i	i	i	i
Cc1ccc(CNC(=O)C(NS(=O)(=O)c2cccs2)C(C)C)cc1 (stereo not drawn)	i	i	i	i	i	x	x	x
COc1ccc(Nc2nc(NC(C)(C)C)nc(N3CCCC3)n2)c(OC)c1	i	i	i	i	i	i	i	i
Cc1cc(Cl)n2c(nc3cc(F)c(F)cc32)c1C#N	x	i	x	7.5*	x	13%*	i	9.5%*
O=C(NCCN1CCOCC1)C1CCN(c2ncnc3c2sc2cccc(F)c23)CC1	i	i	i	i	i	x	x	x
CC(C)Cc1nnc(NC(=O)c2cc(-c3ccncc3)nc3ccccc23)s1	i	i	i	i	i	x	i	i
COc1ccc(OC)c2c1cc(C(=O)N[C@@H](Cc1ccccc1)C(=O)O)n2C	i	i	i	i	i	x	x	x
CCc1cccc(N(C(=O)c2csnn2)C(C(=O)NC2CCCCC2)c2ccncc2)c1 (stereo not drawn)	i	i	i	i	i	x	x	x
O=C(CSc1ccc(-c2ccco2)nn1)c1ccccc1	i	i	i	i	i	x	x	x
O=C(Cn1cnc2ccccc21)N1CCN(S(=O)(=O)c2ccccc2)CC1	i	i	i	i	i	x	x	x
COC(=O)c1ccc(CO/N=C(\NC(C)=O)c2nonc2NC(C)=O)cc1	i	i	i	i	i	x	x	x
O=S(=O)(c1ccccc1F)N1CCc2ccccc2C1	i	i	i	i	i	x	x	x
Cc1cccc(C2c3[nH]c4ccccc4c3CCN2C(=O)Cc2nc(-c3ccccc3)n[nH]2)n1 (stereo not drawn)	i	i	i	5.7*	i	10%*	i	i
COc1ccc(NC(=O)N2CCCc3ccccc32)cc1	i	i	i	i	i	x	x	x
COc1ccc(Cl)cc1NC(=O)c1cc(-c2ccc(C)cc2O)n[nH]1	i	i	i	i	i	x	i	i
Cc1cnc(NC(=O)C2CC=CCC2)s1 (stereo not drawn)	i	i	i	i	i	x	x	x
O=C(CSc1nnc(-c2ccccn2)o1)Nc1ccccc1F	i	i	i	i	i	x	x	x
SMILES	MrgX1 PAM	RGS4 act	MrgX1 agonist	RGS4 inh	MrgX1 antagonist	RGS4 inh valid	M3R Ca ctr	RGS4 inh ctr2
Cc1onc(-c2c(Cl)cccc2Cl)c1CO/N=C(\C#N)c1c(Cl)cccc1Cl	i	i	i	i	i	x	x	x
COc1ccc(S(=O)(=O)/N=C2/NC(=O)/C(=C\c3cc(OC)c(OC)cc3[N+](=O)[O-])S2)cc1	i	i	i	i	i	i	i	i
CN(C)CCOC(c1ccccc1)c1ccccc1	i	i	i	i	i	x	x	x
Cc1ccc(Nc2nc(N)nc(CN3CCN(c4ccccc4)CC3)n2)cc1Cl	i	i	i	6.6*	i	14%*	i	i
CCn1c(=O)cc(C(=O)OC)sc1=Nc1ccc(F)c(F)c1	i	i	i	13*	i	56%*	80%*	i
O=C1/C(=C\c2cccc(O)c2)SC(=S)N1Cc1ccccc1	i	i	i	i	i	i	i	i
O=C1c2ccccc2CN1CCSC(=S)N1CCOCC1	i	i	i	6.5*	i	i	i	i
O=C(O)/C=C(\Oc1ccccc1)C1(O)CCCCC1	i	i	i	i	i	x	x	x
CCc1ccc2[nH]c(=O)c(CN(Cc3ccccc3OC)Cc3nnnn3Cc3ccco3)cc2c1	i	i	i	i	i	i	i	18%*
Fc1ccc(N2CCN(Cc3cn[nH]c3-c3ccccc3)CC2)cc1	i	i	i	i	i	x	i	i
Cc1ccc2cc(CN(C(=O)c3ccco3)c3ccccc3C)c(=O)[nH]c2c1	i	i	i	i	i	i	i	i
COc1ccc(CCN2CC(C(=O)NCCc3ccccc3C)CCC2=O)cc1 (stereo not drawn)	i	i	i	i	i	x	x	x
COc1ccc(C2=Nn3c(nnc3-c3cccnc3)SC2)cc1OC	i	i	i	i	i	i	i	i
COc1ccccc1/C=C/C1C(C(=O)OCC(C)C)=C(C)N=C2SCCC(=O)N21 (stereo not drawn)	i	i	i	i	i	x	x	x
CC(C)(C)c1cc(N2CCOCC2)n2ncc(-c3ccccc3)c2n1	i	i	i	i	i	i	i	i
C/C(CC(=O)NC12CC3CC(CC(C3)C1)C2)=N\NC(=O)c1ccc(C)cc1	i	i	i	i	i	x	x	x
c1ccc(-c2nc(NCc3cccnc3)c3ccccc3n2)cc1	i	i	i	i	i	i	i	i
